Blank lines part the entries; values can stand above or below the molecule they belong to.
Key:
[1] = Free fraction ratio; format: in vitro ADME, rat; conditions: in vitro
[2] = PK of TRH mimetics in rat, cassette dosing i.v. and p.o.; format: in vivo; conditions: for MRT / Vd / clearance / half-life: male, Sprague-Dawley, plasma, iv, 1 umol/kg; for BA: oral 2 μmol/kg vs i.v. 1 μmol/kg
Summary of the method: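 Cassette dosing in rats (n = 2, 302–364 g). p.o.: 2 μmol/5 mL/kg in DMSO/0.5% methylcellulose 1/4. i.v.: 1 μmol/1 mL/kg in DMSO/propylene glycol 1/1. Heparinized jugular blood; plasma precipitated with methanol/acetonitrile 1/1; LC/MS/MS, ESI positive. t1/2 from terminal phase; MRT by linear trapezoid with monoexponential extrapolation; BA = dose-normalized po/iv AUC ratio. Mean of two animals.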

[3] = system: CYP1A2, CYP2A6, CYP2B6, CYP2C9, CYP2C19, CYP2D6, CYP2E1, CYP3A4/5, CYP4A11; assay: Direct CYP inhibition, 10 CYP enzymes; format: in vitro ADME; conditions: human
[4] = system: CYP1A2, CYP2A6, CYP2B6, CYP2C8, CYP2C9, CYP2C19, CYP2D6, CYP2E1, CYP3A4/5, CYP4A11; assay: Direct CYP inhibition, 10 CYP enzymes; format: in vitro ADME; conditions: human
[5] = target: human TRH-R; conditions: read-out: Ki for human TRH-R; in vitro binding, reported previously; cited from earlier work
[6] = system: reserpine-induced hypothermia mice; assay: Antagonistic effect on reserpine-induced hypothermia in mice; format: in vivo; conditions: p.o.; for rectal temperature compared with saline levels: 79 5 μmol/kg from 2 to 7 h, TRH 50 μmol/kg from 0 to 7 h; for rectal temperature ΔAUC0–7h = AUC0–7h(compounds) – AUC0–7h(saline) / rectal temperature AUC0–7h: reserpine-induced hypothermia mice, TRH 50 μmol/kg, 79 5 μmol/kg; for rectal temperature AUC0–7h: mean ± SD
Summary of the method: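 Male ddY mice (bought at 6 weeks, 1-week quarantine, ~25 °C). Reserpine 3 mg/kg s.c.; mice with rectal temperature ≤30 °C about 18 h later were used. Test compound in saline p.o. at 5 μmol/kg, TRH at 50 μmol/kg, saline controls. Rectal temperature by thermistor before and up to 7 h post-dose. Trapezoidal AUC0–7h, with saline AUC subtracted. Mean ± SD, ≥3 animals.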

[7] = system: plasma TSH level; assay: TSH releasing activity after oral administration in rats; format: in vivo; conditions: rat
Summary of the method: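 Male Sprague-Dawley rats (258–320 g, n ≥ 4, fed), dosed p.o. at 0.1 or 1 mg/2 mL/kg in water. Blood taken by decapitation at scheduled times, clotted 30 min at 25 °C, centrifuged for serum. TSH measured by [125I] rat TSH assay kit with magnetic separation. Mean ± SD.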

[8] = target: T1, CYP2C8 (Homo sapiens, UniProt P10632); assay: Direct CYP inhibition, CYP2C8; format: in vitro ADME
T1 sequence (P10632 1-490): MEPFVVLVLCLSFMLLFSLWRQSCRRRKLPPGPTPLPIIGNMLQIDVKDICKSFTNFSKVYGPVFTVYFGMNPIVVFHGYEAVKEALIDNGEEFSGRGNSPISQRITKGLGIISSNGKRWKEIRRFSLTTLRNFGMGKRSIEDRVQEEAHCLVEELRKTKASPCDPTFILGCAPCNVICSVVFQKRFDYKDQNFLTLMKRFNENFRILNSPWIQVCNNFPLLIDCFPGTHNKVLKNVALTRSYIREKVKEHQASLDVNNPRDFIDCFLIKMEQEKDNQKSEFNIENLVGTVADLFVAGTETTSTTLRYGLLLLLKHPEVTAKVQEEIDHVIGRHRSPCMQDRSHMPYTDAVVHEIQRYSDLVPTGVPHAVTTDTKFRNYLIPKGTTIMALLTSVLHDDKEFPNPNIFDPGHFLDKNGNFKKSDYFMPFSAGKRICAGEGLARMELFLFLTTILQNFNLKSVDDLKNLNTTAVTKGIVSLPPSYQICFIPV

[9] = PK of TRH and 79 after oral administration to fasted conscious rats; format: in vivo, rat; conditions: for AUC(0-t) / Cmax / Tmax: male, Wistar, rat, plasma, po, 40 mg/kg
Summary of the method: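 Male Wistar rats (10–11 weeks, 230–274 g, n ≥ 4), fasted from the evening before dosing to the 12 h sample. Jugular cannula placed under isoflurane 2–3 days before. Single p.o. dose of 40 mg/4 mL/kg in saline. Heparinized blood (~0.3 mL) drawn via cannula; plasma deproteinized with methanol; HPLC with UV absorbance detection. Cmax, Tmax, AUC0–8h given as mean ± SD.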

[10] = Stability in rat plasma, cerebrum and cerebellum homogenate at 37 °C; format: in vitro ADME; conditions: for compound remaining, cerebellum: rat cerebellum homogenate; for compound remaining, cerebrum: rat cerebrum homogenate; for compound remaining, plasma: rat plasma
[11] = system: rats with Ara-C-induced cerebellar damage; assay: Ara-C-induced cerebellar ataxia in rats, open field fall index; format: in vivo, rat
[12] = system: rats; assay: Acute lethal dose, single oral administration in rats; format: in vivo, rat
[13] = cited from earlier work

Structure (SMILES): C[C@@H]1OC(=O)N[C@@H]1C(=O)N[C@@H](Cc1cscn1)C(=O)N1CCC[C@H]1C [Compound 79, 1-{N-[(4S,5S)-(5-Methyl-2-oxooxazolidine-4-yl)carbonyl]-3-(thiazol-4-yl)-L-alanyl}-(2R)-2-methylpyrrolidine trihydrate]
inhibition at 300 μM [3]: ≤ 10%
inhibition at 300 μM [4]: ≤ 50%
Ki [5]: 702 nM
rectal temperature compared with saline levels [6]: > 2.5 °C
rectal temperature ΔAUC0–7h = AUC0–7h(compounds) – AUC0–7h(saline) [6]: 28.0 ± 4.3 °C·h
rectal temperature AUC0–7h [6]: 233.4 ± 4.3 °C·h
plasma TSH level ([7]; p.o. 0.1 mg/kg, at 0.5 h): 46.8 ng/mL
plasma TSH level ([7]; p.o. 1 mg/kg, at 0.5 h): 80.4 ng/mL
plasma TSH level ([7]; p.o. 0.1 and 1 mg/kg, at 24 h): recovered to vehicle levels
inhibition at 300 μM [8]: ~20%
Cmax and AUC0–8h relative to TRH ([9]; fasted rats, p.o. 40 mg/kg): over 12 times
AUC(0-t) [9]: 817 ± 349 ng·h/mL
Cmax [9]: 636 ± 232 ng/mL
Tmax [9]: 15 min
compound remaining, cerebellum ([10]; 15 min): 100 ± 0.0%
compound remaining, cerebellum ([10]; 30 min): 99.9 ± 0.0%
compound remaining, cerebellum ([10]; 60 min): 99.7 ± 0.0%
compound remaining, cerebellum ([10]; 120 min): 99.6 ± 0.1%
compound remaining, cerebellum ([10]; 180 min): 99.5 ± 0.1%
compound remaining, cerebrum ([10]; 15 min): 100.2 ± 0.2%
compound remaining, cerebrum ([10]; 30 min): 100.2 ± 0.1%
compound remaining, cerebrum ([10]; 60 min): 100.3 ± 0.1%
compound remaining, cerebrum ([10]; 120 min): 99.9 ± 0.1%
compound remaining, cerebrum ([10]; 180 min): 99.7 ± 0.1%
compound remaining, plasma ([10]; 15 min): 100 ± 0.1%
compound remaining, plasma ([10]; 30 min): 99.8 ± 0.1%
compound remaining, plasma ([10]; 60 min): 99.6 ± 0.3%
compound remaining, plasma ([10]; 120 min): 99.8 ± 0.2%
compound remaining, plasma ([10]; 180 min): 99.8 ± 0.1%
fall index ([11]; 79 10 and 30 mg/kg p.o. once daily for 7 days, vs control): significant decrease
acute lethal dose [12]: over 2000 mg/kg

Structure (SMILES): C[C@@H]1OC(=O)N[C@@H]1C(=O)N[C@@H](Cc1cscn1)C(=O)N1CCC[C@H]1C [Compound 70, 1-{N-[(4S,5S)-(5-Methyl-2-oxooxazolidine-4-yl)carbonyl]-3-(thiazol-4-yl)-L-alanyl}-(2R)-2-methylpyrrolidine]
fu: free fraction ratio in serum [1]: >99%
MRT [2]: 19.1 min
Vd [2]: 0.58 L/kg
clearance [2]: 30.6 mL/min/kg
half-life [2]: 21.6 min
BA [2]: 4.7%

Structure (SMILES): NC(=O)[C@@H]1CCCN1C(=O)[C@H](Cc1cnc[nH]1)NC(=O)[C@@H]1CCC(=O)N1 [TRH, L-pGlu–L-His–L-Pro-NH2, reference compound]
Ki [5]: 128 nM
rectal temperature compared with saline levels [6]: almost the same low rectal temperature profiles as the saline levels
rectal temperature ΔAUC0–7h = AUC0–7h(compounds) – AUC0–7h(saline) [6]: –4.0 ± 3.3 °C·h
rectal temperature AUC0–7h [6]: 201.4 ± 3.3 °C·h
AUC(0-t) [9]: 68 ± 72 ng·h/mL
Cmax [9]: 50 ± 39 ng/mL
Tmax [9]: 45 ± 17.4 min
t1/2 of degradation by the brain homogenate [13]: 7.9 min
fall index ([11]; 10 mg/kg i.v. once, 30 min post-dose, mean ± SE, vehicle 2.06 ± 0.09): 1.05 ± 0.22
fall index ([11]; 30 mg/kg i.v. once, 30 min post-dose, mean ± SE, vehicle 2.06 ± 0.09): 0.87 ± 0.17
fall index ([11]; TRH 30, 100 and 300 mg/kg p.o. once daily for 7 days): no significant decrease
MRT [2]: 3.7 min
Vd [2]: 0.33 L/kg
clearance [2]: 89.2 mL/min/kg
half-life [2]: 3 min

Structure (SMILES): C[C@@H]1OC(=O)N[C@@H]1C(=O)N[C@@H](Cc1cscn1)C(=O)N1CCC[C@H]1C#N [Compound 69, 1-{N-[(4S,5S)-(5-Methyl-2-oxooxazolidine-4-yl)carbonyl]-3-(thiazol-4-yl)-L-alanyl}-(2S)-2-cyanopyrrolidine]
fu: free fraction ratio in serum [1]: >99%
MRT [2]: 14.6 min
Vd [2]: 0.25 L/kg
clearance [2]: 17.4 mL/min/kg
half-life [2]: 26.2 min

Next, values leading:

fu: free fraction ratio in serum [1]: >99%
MRT [2]: 11 min
Vd [2]: 0.16 L/kg
clearance [2]: 14.2 mL/min/kg
half-life [2]: 9.8 min
Structure (SMILES): C[C@@H]1OC(=O)N[C@@H]1C(=O)N[C@@H](Cc1cscn1)C(=O)N1CSC[C@H]1C(N)=O [Compound 68, 3-{N-[(4S,5S)-(5-Methyl-2-oxooxazolidine-4-yl)carbonyl]-3-(thiazol-4-yl)-L-alanyl}-(4R)-4-thiazolidinecarboxamide]

fu: free fraction ratio in serum [1]: >99%
MRT [2]: 14.3 min
Vd [2]: 0.19 L/kg
clearance [2]: 13 mL/min/kg
half-life [2]: 13.5 min
BA [2]: 1.1%
Structure (SMILES): C[C@@H]1OC(=O)N[C@@H]1C(=O)N[C@@H](Cc1cscn1)C(=O)N1CCC[C@H]1C(N)=O [Compound 64, {[(4S,5S)-(5-Methyl-2-oxooxazolidine-4-yl)carbonyl]-3-(thiazol-4-yl)-L-alanyl}-L-prolinamide]

— PMC6217654 (ACS Omega, 2018)
